Measurements published in ChEMBL document CHEMBL4376807, “Hydroxamic Acid Derivatives of β-Carboline/Hydroxycinnamic Acid Hybrids Inducing Apoptosis and Autophagy through the PI3K/Akt/mTOR Pathways” (J Nat Prod, 2019).
The source made the active and inactive calls. The calls are words filed in the database; no cut-off is given here.

Legend:
SMMC-7721 = assay: Antiproliferative activity against human SMMC7721 cells after 72 hrs by MTT assay; assay type: functional, cell-based; settings: SMMC-7721, 72 h
Histone deacetylase 1 = Histone deacetylase 1 (Homo sapiens, UniProt Q13547); assay: Inhibition of HDAC1 (unknown origin) using Boc-Lys (Ac)-AMC as substrate incubated for 60 mins by fluorimetric assay
Histone deacetylase 1, sequence (Q13547 whole entry): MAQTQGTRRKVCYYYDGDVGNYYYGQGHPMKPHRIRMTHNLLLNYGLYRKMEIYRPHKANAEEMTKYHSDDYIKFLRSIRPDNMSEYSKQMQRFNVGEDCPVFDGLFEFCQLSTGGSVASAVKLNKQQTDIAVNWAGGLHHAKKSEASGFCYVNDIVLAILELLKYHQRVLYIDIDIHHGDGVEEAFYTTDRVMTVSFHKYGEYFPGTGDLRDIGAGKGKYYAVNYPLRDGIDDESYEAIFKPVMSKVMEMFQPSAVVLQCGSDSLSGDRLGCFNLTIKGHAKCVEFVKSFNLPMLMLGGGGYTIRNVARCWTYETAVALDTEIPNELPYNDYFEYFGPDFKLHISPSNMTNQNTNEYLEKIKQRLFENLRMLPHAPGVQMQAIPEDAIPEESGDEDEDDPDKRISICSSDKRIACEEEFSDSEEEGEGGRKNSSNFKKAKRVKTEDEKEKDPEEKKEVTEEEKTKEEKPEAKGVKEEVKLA

Bel-7402 [1] = assay: Antiproliferative activity against human Bel7402 cells after 72 hrs by MTT assay; assay type: functional, cell-based; settings: Bel-7402, 72 h
HepG2 = assay: Antiproliferative activity against human HepG2 cells after 72 hrs by MTT assay; assay type: functional, cell-based; settings: HepG2, 72 h
Bel-7402 [2] = assay: Induction of autophagy in human Bel7402 cells assessed as upregulation of LC3-2 level at 5 uM after 24 to 72 hrs by Western blot analysis; assay type: functional, cell-based
Procedure, shortened: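 Bel7402 cells (1.5 × 10^5/mL) exposed to compound at indicated doses, or vehicle, for 24 or 72 h. Lysates (0.05 mg/lane) separated on 12% SDS-PAGE, blotted to nitrocellulose, blocked in 5% milk. Probed with anti-LC3, anti-p62 and anti-beclin-1, HRP secondary, chemiluminescent detection. Levels quantified relative to β-actin; three separate assays, mean ± SD.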

Bel-7402 [3] = assay: Induction of autophagy in human Bel7402 cells assessed as accumulation of autophagic vacuoles at 5 uM after 24 hrs by acridine orange staining based fluorescence microscopic method; assay type: functional, cell-based
Procedure, shortened: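 Bel7402 cells (10 000) cultured overnight, then exposed to compound at 1.0 or 5.0 μM, or vehicle. Stained with 1 mg/mL acridine orange for 15−20 min, then dye removed. Red versus green fluorescence viewed by fluorescence microscopy at 400×. Representative images from three independent experiments.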

Bel-7402 [4] = assay: Induction of apoptosis in human Bel7402 cells assessed as annexin-V positive cells at 5 uM after 72 hrs by Annexin-V/PI staining based flow cytometry relative to control; assay type: functional
Procedure, shortened: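 Bel7402 cells (10 000) cultured overnight, then exposed to compound at 1.0 or 5.0 μM, or vehicle, for 72 h. Harvested, stained with annexin-V APC and 7-AAD for 15 min. Apoptotic percentage measured by flow cytometry (APC ex 633/em 660 nm; 7-AAD ex 488/em 647 nm). Three separate assays, mean ± SD.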

Bel-7402 [5] = assay: Induction of apoptosis in human Bel7402 cells assessed as increase in cleaved PARP level at 5 uM after 72 hrs by Western blot analysis; assay type: functional, cell-based
Procedure, shortened: (§1)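 Subconfluent Bel7402 cells (1.5 × 10^5/mL) exposed to vehicle or compound for 72 h, then lysed. Lysates (0.05 mg/lane) run on 12% SDS-PAGE, transferred to nitrocellulose, blocked in 5% nonfat milk. Probed for Bax, Bcl-2, cleaved caspase-3 and cleaved PARP, with HRP secondary and chemiluminescence. Levels normalized to β-actin; three separate assays, mean ± SD.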

Bel-7402 [6] = assay: Induction of apoptosis in human Bel7402 cells assessed as increase in cleaved caspase-3 level at 5 uM after 72 hrs by Western blot analysis; assay type: functional, cell-based; procedure, shortened: as §1
Bel-7402 [7] = assay: Induction of apoptosis in human Bel7402 cells assessed as annexin-V positive cells at 20 uM after 72 hrs by […] relative to control; assay type: functional
Bel-7402 [8] = assay: Induction of autophagy in human Bel7402 cells assessed as accumulation of autophagic vacuoles at 20 uM after 24 hrs by acridine orange staining based fluorescence microscopic method; assay type: functional, cell-based
Procedure, shortened: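 Bel7402 cells (10 000) seeded overnight, then exposed alongside vehicle. Stained with acridine orange (1 mg/mL) for 15−20 min. Autophagic vacuoles scored by fluorescence microscopy as red versus green fluorescence at 400×. Representative images from three independent experiments.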

[9] = Inhibition of PI3K/AKT/mTOR signaling in human Bel7402 cells assessed as reduction in mTOR phosphorylation at 20 uM after 24 to 72 hrs by Western blot analysis; assay type: cell-based
Procedure, shortened: (§2)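 Bel7402 cells (1.5 × 10^5/mL) treated 24 or 72 h. Lysates (0.05 mg/lane) run on 12% SDS-PAGE, transferred to nitrocellulose, blocked with 5% nonfat milk. Probed for phospho-Akt (Ser473), total Akt, phospho-mTOR, total mTOR and β-actin; HRP secondary, chemiluminescent detection. Bands quantified against vehicle control; mean ± SD of three separate assays.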

[10] = Inhibition of PI3K/AKT/mTOR signaling in human Bel7402 cells assessed as reduction in AKT phosphorylation at 20 uM after 24 to 72 hrs by Western blot analysis; assay type: cell-based; procedure, shortened: as §2
Huh-7 = assay: Antiproliferative activity against human HuH7 cells after 72 hrs by MTT assay; assay type: functional, cell-based; settings: Huh-7, 72 h
Histone deacetylase 3 = Histone deacetylase 3 (Homo sapiens, UniProt O15379); assay: Inhibition of human HDAC3 using Boc-Lys (Ac)-AMC as substrate incubated for 60 mins by fluorimetric assay
Histone deacetylase 3, sequence (O15379 whole entry): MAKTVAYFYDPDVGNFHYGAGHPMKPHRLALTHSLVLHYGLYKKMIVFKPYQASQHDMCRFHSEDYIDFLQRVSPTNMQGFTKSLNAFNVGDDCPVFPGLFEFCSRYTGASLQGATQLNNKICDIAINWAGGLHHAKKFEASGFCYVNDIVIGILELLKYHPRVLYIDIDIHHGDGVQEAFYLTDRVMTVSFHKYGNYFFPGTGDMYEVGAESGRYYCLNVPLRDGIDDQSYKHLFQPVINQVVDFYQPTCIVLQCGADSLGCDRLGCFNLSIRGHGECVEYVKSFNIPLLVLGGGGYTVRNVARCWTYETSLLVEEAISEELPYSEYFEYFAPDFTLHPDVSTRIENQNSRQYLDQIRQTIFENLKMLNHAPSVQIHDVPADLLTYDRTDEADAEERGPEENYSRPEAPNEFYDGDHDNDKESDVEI

Homo sapiens [11] = species on record: Homo sapiens; assay: Selectivity ratio of IC50 for HDAC1 (unknown origin) to IC50 for human HDAC6
Procedure, shortened: (§3)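 Recombinant human HDAC1, 3, 6 and 8 (fluorimetric kit) incubated with compound over a range of concentrations and Boc-Lys(Ac)-AMC substrate at 37 °C for 60 min. Reaction quenched with lysine developer; after 30 min, fluorescence read at ex 355/em 460 nm. Inhibition taken relative to control and IC50 fitted; ratios built from these IC50s.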

Homo sapiens [12] = species on record: Homo sapiens; assay: Selectivity ratio of IC50 for human HDAC3 to IC50 for human HDAC6; procedure, shortened: as §3
[13] = target: T1, Protein deacetylase HDAC6 (Homo sapiens, UniProt Q9UBN7); assay: Inhibition of human HDAC6 using Boc-Lys (Ac)-AMC as substrate incubated for 60 mins by fluorimetric assay
T1 sequence (Q9UBN7 whole entry): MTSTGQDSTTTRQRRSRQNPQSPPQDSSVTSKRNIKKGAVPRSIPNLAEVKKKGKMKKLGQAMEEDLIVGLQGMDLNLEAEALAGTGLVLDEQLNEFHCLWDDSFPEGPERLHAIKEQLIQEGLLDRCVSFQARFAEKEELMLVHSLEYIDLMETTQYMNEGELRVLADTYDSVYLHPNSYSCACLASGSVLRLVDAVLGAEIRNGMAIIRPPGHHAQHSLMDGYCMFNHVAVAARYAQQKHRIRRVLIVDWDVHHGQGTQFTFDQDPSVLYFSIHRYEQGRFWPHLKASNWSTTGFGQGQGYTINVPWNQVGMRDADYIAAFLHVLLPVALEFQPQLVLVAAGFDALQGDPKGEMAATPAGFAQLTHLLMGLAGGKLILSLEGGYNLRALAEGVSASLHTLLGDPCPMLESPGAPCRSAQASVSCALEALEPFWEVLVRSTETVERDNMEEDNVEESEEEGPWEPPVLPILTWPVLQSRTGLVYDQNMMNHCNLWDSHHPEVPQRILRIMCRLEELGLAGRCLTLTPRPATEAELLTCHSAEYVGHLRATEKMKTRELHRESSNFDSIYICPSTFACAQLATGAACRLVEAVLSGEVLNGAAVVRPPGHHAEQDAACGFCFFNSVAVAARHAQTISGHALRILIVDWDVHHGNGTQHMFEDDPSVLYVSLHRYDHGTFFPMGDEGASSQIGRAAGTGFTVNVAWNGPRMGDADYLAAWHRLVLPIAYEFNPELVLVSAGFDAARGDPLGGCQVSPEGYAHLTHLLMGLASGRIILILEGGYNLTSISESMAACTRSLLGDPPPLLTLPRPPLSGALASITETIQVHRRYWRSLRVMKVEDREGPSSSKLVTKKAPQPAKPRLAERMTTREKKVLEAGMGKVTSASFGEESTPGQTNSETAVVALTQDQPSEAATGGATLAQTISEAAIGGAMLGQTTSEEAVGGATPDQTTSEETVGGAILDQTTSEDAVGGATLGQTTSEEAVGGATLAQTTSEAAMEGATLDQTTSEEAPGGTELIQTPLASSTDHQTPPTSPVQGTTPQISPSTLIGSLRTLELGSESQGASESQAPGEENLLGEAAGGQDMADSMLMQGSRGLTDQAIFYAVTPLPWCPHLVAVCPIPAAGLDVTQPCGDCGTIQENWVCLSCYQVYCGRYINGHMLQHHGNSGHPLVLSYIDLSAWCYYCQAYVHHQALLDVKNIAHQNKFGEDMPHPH

Histone deacetylase 8 = target: T2, Histone deacetylase 8 (Homo sapiens, UniProt Q9BY41); assay: Inhibition of human HDAC8 using Boc-Lys (Ac)-AMC as substrate incubated for 60 mins by fluorimetric assay
T2 sequence (Q9BY41 whole entry): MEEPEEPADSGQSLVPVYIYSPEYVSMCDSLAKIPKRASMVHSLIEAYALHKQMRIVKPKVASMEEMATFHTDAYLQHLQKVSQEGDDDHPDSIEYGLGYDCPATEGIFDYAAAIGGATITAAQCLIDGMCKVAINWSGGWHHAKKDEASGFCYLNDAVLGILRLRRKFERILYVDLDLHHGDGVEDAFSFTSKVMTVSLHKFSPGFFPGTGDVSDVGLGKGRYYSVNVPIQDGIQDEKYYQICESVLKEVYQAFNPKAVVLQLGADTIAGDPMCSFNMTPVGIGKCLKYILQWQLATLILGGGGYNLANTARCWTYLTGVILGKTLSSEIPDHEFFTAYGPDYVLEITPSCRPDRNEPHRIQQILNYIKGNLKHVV

## COc1ccc(-c2nc(NCCOc3ccc(/C=C/C(=O)NO)cc3)cc3c2[nH]c2ccccc23)cc1
SMMC-7721
  IC50: 6.3 µM
Histone deacetylase 1
  IC50: 0.075 µM
Bel-7402 [1]
  IC50: 5.2 µM
HepG2
  IC50: 5.8 µM

## O=C(CCCCCCC(=O)Nc1ccccc1)NO [VORINOSTAT]
Bel-7402 [2]
  Activity: Active
Bel-7402 [3]
  Activity: Active
Bel-7402 [4]
  Activity: 45.4%
Bel-7402 [5]
  Activity: Active
Bel-7402 [6]
  Activity: Active

## COc1ccc2c(c1)[nH]c1c(C)nccc12 [HARMINE]
Bel-7402 [7]
  Activity: 36.1%
Histone deacetylase 1
  IC50: > 1 µM
Bel-7402 [8]
  Activity: Active
[9]
  inhibition: Active
[10]
  inhibition: Active

## COc1ccc(-c2nc(NCCCCOc3ccc(/C=C/C(=O)NO)cc3)cc3c2[nH]c2ccccc23)cc1
SMMC-7721
  IC50: > 12.5 µM
Histone deacetylase 1
  IC50: 0.125 µM
Bel-7402 [1]
  IC50: 8.9 µM
HepG2
  IC50: 9.5 µM

## COc1ccc(-c2nc(NCCCCOc3ccc(/C=C/C(=O)NO)cc3OC)cc3c2[nH]c2ccccc23)cc1
SMMC-7721
  IC50: 7.1 µM
Histone deacetylase 1
  IC50: 0.061 µM
Bel-7402 [1]
  IC50: 4.6 µM
HepG2
  IC50: 5.3 µM
Huh-7
  IC50: 6.2 µM

## COc1ccc(-c2nc(NCCOc3ccc(/C=C/C(=O)NO)cc3OC)cc3c2[nH]c2ccccc23)cc1
SMMC-7721
  IC50: 4 µM
Histone deacetylase 1
  IC50: 0.032 µM
Bel-7402 [1]
  IC50: 1.8 µM
Histone deacetylase 3
  IC50: 0.125 µM
HepG2
  IC50: 4.8 µM
Homo sapiens [11]
  Ratio IC50: 2
Huh-7
  IC50: 2.8 µM
Homo sapiens [12]
  Ratio IC50: 7 to 11
[13]
  IC50: 0.017 µM
Histone deacetylase 8
  IC50: > 1 µM

## COc1ccc(-c2nc(NCCCOc3ccc(/C=C/C(=O)NO)cc3)cc3c2[nH]c2ccccc23)cc1
SMMC-7721
  IC50: 4.1 µM
Histone deacetylase 1
  IC50: 0.057 µM
Bel-7402 [1]
  IC50: 4 µM
HepG2
  IC50: 3.4 µM
